This passage reports Activity results from ChEMBL document CHEMBL4184234, “Synthesis of novel (-)-epicatechin derivatives as potential endothelial GPER agonists: Evaluation of biological effects” (Bioorg Med Chem Lett, 2018).

Active and inactive are the calls of the source. No cut-off for these calls is given here.

The species entered for assay [1] is Bos taurus. Nature of the assay: Agonist activity at GPER in BCAEC assessed as increase in nitric oxide production at 1 uM incubated for 10 mins by nitrate/nitrite fluorometric assay relative to untreated (-)-epicatechin. A digest of the protocol:
(§1)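 BCAEC given 1 μM ligand for 10 min, with 1 μM (−)-epicatechin as reference; GPER blockade by 30 min pre-incubation with 1 μM G15 before ligand. Nitrates/nitrites in supernatant measured as surrogate of NO synthesis. Values normalized to control (set to 1) or to Epi (100%). Mean ± SEM, n=5 per group.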

The species entered for assay [2] is Bos taurus. Nature of the assay: Agonist activity at GPER in BCAEC assessed as increase in eNOS Ser1179 phosphorylation at 1 uM incubated for 10 mins by Western blot relative to untreated (-)-epicatechin. Put shortly: (§2)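 Bovine coronary artery endothelial cells stimulated 10 min with 1 μM ligand; (−)-epicatechin at 1 μM as reference. For GPER blockade, cells pre-incubated 30 min with G15 (1 μM) before ligand. Ser1179-phosphorylated eNOS immunodetected by Western blot. Control set to 1, or Epi set to 100% with derivatives expressed as percent of Epi. Mean ± SEM, n=5 per group.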
A general note: Immunoblotting shows a protein as a band on a membrane.

For assay [3], the species on record is Bos taurus. Nature of the assay: Agonist activity at GPER in BCAEC assessed as increase in nitric oxide production at 1 uM pre-incubated with 1 uM GPER antagonist G15 for 30 mins followed by compound incubation for 10 mins by nitrate/nitrite fluorometric assay relative to untreated control. On the set-up: scale not given: the % may be the effect or the level left. Put shortly: as §1

For assay [4], the species on record is Bos taurus. Nature of the assay: Agonist activity at GPER in BCAEC assessed as increase in eNOS Ser1179 phosphorylation at 1 uM pre-incubated with 1 uM GPER antagonist G15 for 30 mins followed by compound incubation for 10 mins by Western blot relative to untreated control. On the set-up: scale not given: the % may be the effect or the level left. A digest of the protocol:
as §2

Assay [5] is filed under the species Bos taurus. Nature of the assay: Binding affinity to GPER in BCAEC protein extracts using compound loaded on to affinity chromatography Agarose columns incubated overnight at 4 degC with mild tumbling by Coomassie-blue staining based SDS-PAGE and Western blot method. A digest of the protocol:
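Propargyl derivative coupled to agarose-azide beads by click chemistry; coupling gauged by fluorescence of washings against an external calibration curve. Three control columns lacked ligand and/or copper sulfate/ascorbate. BCAEC protein extract (0.8–1.0 mg) loaded, overnight 4 °C with mild tumbling. Washed with 5 mM EDTA/0.5% SDS/250 mM NaCl in PBS pH 7.5, then PBS. Eluted in PBS with 8 M urea, concentrated, run on SDS-PAGE with Coomassie staining. Western blot used monoclonal GPER antibody.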

With `C#CCOc1cc(OCC#C)c2c(c1)O[C@H](c1ccc(OCC#C)c(OCC#C)c1)[C@H](O)C2`, the Activity came out at 107% in the assay listed under Bos taurus [1], 111% in the assay listed under Bos taurus [2], 63.6% in the assay filed under Bos taurus [3] and 57.4% in the assay listed under Bos taurus [4].

In the case of `C#CCOc1cc(OCC#C)c2c(c1)O[C@H](c1ccc(OCC#C)c(OCC#C)c1)[C@H](OCC#C)C2`, the Activity in the assay listed under Bos taurus [1] worked out at 102%; in the assay filed under Bos taurus [2] it was 92.6%; in the assay listed under Bos taurus [3], 60%; in the assay listed under Bos taurus [4], 54.8%.

Take `Oc1cc(O)c2c(c1)O[C@H](c1ccc(O)c(O)c1)[C@H](O)C2`: the results for the Activity in the assay filed under Bos taurus [3] and in the assay listed under Bos taurus [4] were 60% and 55.6%, respectively. In addition, the outcome in the assay filed under Bos taurus [5] was Active.

Regarding `CS(=O)(=O)O[C@@H]1Cc2c(O)cc(O)cc2O[C@@H]1c1ccc(O)c(O)c1`, the Activity in the assay listed under Bos taurus [1] is 54.5%; in the assay filed under Bos taurus [2], 64.8%; in the assay listed under Bos taurus [3], 41.8%; in the assay filed under Bos taurus [4] it was 53%.

For `C#CCO[C@@H]1Cc2c(O)cc(O)cc2O[C@@H]1c1ccc(O)c(O)c1`, the Activity in the assay listed under Bos taurus [1] came to 142%; in the assay listed under Bos taurus [2], 137%; in the assay listed under Bos taurus [3], 70.9%; in the assay listed under Bos taurus [4], 59.3%.
